Here are results for seven compounds from ChEMBL document CHEMBL2151023, “2-Alkynoic fatty acids inhibit topoisomerase IB from Leishmania donovani” (Bioorg Med Chem Lett, 2012).

The test system of assay [1] is Trypanosoma brucei rhodesiense. In words: Antiprotozoal activity against Trypanosoma brucei rhodesiense bloodstream forms. It is filed as functional, organism-based.
For the next assay, the system named is Trypanosoma cruzi. Nature of the assay: Antiprotozoal activity against intracellular Trypanosoma cruzi amastigotes in rat L6 cells. It is filed as functional, organism-based.
The next assay relates to Leishmania donovani. In words: Antiprotozoal activity against Leishmania donovani axenic amastigotes. It is filed as functional, organism-based.
The next assay concerns L6. Nature of the assay: Cytotoxicity against rat L6 cells. In kind it is cell-based.
The test system of the next assay is Leishmania infantum. Nature of the assay: Induction of apoptosis in Leishmania infantum promastigotes at 400 uM after 24 hrs by AnnexinV-FITC/propidium iodide based FACS flow cytometry. In kind it is functional. Summed up: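 L. infantum promastigotes exposed to 400 μM for 24 h, harvested, washed twice in PBS, resuspended at 1×10^6 cells/ml, stained with annexin V-FITC plus propidium iodide for 15 min at room temperature in the dark. Flow cytometry on at least 10,000 gated cells, read as percent of cells per quadrant. Untreated and H2O2-treated cells serve as controls. Representative of three independent trials.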

Assay [2] can be described thus: Inhibition of human topoisomerase 1B-mediated relaxation of supercoiled pSK DNA after 30 mins by ethidium bromide staining based agarose gel electrophoresis. Summed up: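 Plasmid DNA relaxation assay with the enzyme over 30 min at 37 °C, acid at 3.125–100 μM. Reactions stopped with 1% SDS plus proteinase K. Products resolved on agarose and stained with ethidium bromide, scoring supercoiled, nicked and relaxed topoisomer bands.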

A short description of assay [3]: Cytotoxicity against BALB/C mouse macrophages. In kind it is cell-based. The note with it: Macrophage.
Assay [4] deals with T1, DNA topoisomerase type IB small subunit (Leishmania major) (UniProt Q95Z89).
T1 sequence (whole entry): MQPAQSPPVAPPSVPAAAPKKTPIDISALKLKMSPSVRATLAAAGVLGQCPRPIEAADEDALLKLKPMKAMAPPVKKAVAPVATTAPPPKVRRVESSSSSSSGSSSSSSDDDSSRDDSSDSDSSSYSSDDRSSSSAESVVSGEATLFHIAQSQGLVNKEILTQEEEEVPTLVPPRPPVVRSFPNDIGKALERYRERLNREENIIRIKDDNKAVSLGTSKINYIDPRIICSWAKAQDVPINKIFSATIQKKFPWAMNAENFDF
In words: Inhibition of Leishmania donovani topoisomerase 1B-mediated relaxation of supercoiled pSK DNA at 100 uM after 4 mins by ethidium bromide staining based agarose gel electrophoresis. Summed up: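 Stopped with 1% SDS, then digested 1 h at 37°C with 1 mg/ml proteinase K. Extracted with phenol-chloroform and run on 1% agarose containing 40 µg/ml ethidium bromide.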

In assay [5] the target is T1, DNA topoisomerase type IB small subunit (Leishmania major). In words: Inhibition of Leishmania donovani topoisomerase 1B-mediated relaxation of supercoiled pSK DNA at 100 uM preincubated for 15 mins by ethidium bromide staining based agarose gel electrophoresis. Put shortly:
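LdTopIB pre-incubated 15 min at 4 °C with 100 µM compound, or with DMSO as control. […] Samples stopped with SDS, digested with proteinase K, phenol-chloroform extracted and resolved on ethidium bromide agarose gel.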

Active and inactive are the calls of the source. No cut-off for these calls is given here.

Take `CCCCCCCCCCCCCCCC#CC(=O)O`: the IC50 in assay [1] is 64.5 µM; with Trypanosoma cruzi it was 48.1 µM; with Leishmania donovani it was 11 µM; with L6, 20 µM; in assay [3], over 100 µM. This compound had an Activity in the assay on Leishmania infantum of 1.98%. Moreover, the EC50 in assay [2] amounted to 51.9 µM.
`O=C(Cn1ccnc1[N+](=O)[O-])NCc1ccccc1` [BENZNIDAZOLE] displayed an IC50 in the assay on Trypanosoma cruzi of 1.47 µM.
The compound `COc1cc([C@@H]2c3cc4c(cc3[C@H](O)[C@H]3COC(=O)[C@H]23)OCO4)cc(OC)c1OC` [PODOFILOX] registered an IC50 in the assay on L6 of 0.02 µM.
In turn, `CC[C@@]1(O)C(=O)OCc2c1cc1n(c2=O)Cc2cc3ccccc3nc2-1` [CAMPTOTHECIN] gave an EC50 in [2] of 2 µM. The compound also came in with an IC50 in [3] of 0.62 µM. Moreover, in [4], the inhibition entry was “inactive”. Moreover, the inhibition entry in assay [5] was “Active”.
Consider `CCCCCCCCCCCC#CC(=O)O`, for which the IC50 was 255 µM in assay [1]; 62.4 µM with Trypanosoma cruzi; 24.7 µM in the assay with Leishmania donovani; 40.9 µM in the assay on L6; over 100 µM in assay [3]. For the same compound, the Activity in the assay with Leishmania infantum was determined as 1.75%. This compound gave a half-maximal effective concentration (EC50) in [2] of over 100 µM.
`CCCCCCCCCCCCCCCCOP(=O)([O-])OCC[N+](C)(C)C` [MILTEFOSINE] yielded an IC50 with Leishmania donovani of 0.49 µM.
In the assay on L6, `CCCCCCCCCCCCCCCC(=O)O` [PALMITIC ACID] showed an IC50 of 209 µM.
